# Measurements published in ChEMBL document CHEMBL1142132, “Sublethal concentrations of the aminoglycoside amikacin interfere with cell division without affecting chromosome dynamics” (2007).
# Active and inactive are the calls of the source. The rule behind the calls is not given here.
# Tests used:
# Escherichia coli [1] = experiment: Distribution of Escherichia coli AB1157 IL05 new born cells containing one ori and one ter foci at 4 ug/ml after 14 hrs incubation; type: functional
# In short: (§1)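 IL05(pWX6) (LacI-CFP/TetR-YFP marking ori and ter arrays) grown at 37°C in M9-sodium acetate with required amino acids, 100 μg/ml ampicillin, 0.5 mM IPTG, 40 ng/ml anhydrotetracycline. AMK added at OD600 0.05. After 14 h, cells placed on 1% agarose-PBS pads, imaged (×100, phase plus fluorescence). 200 cells per culture classified by ori/ter foci number; three independent experiments.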
# Escherichia coli [2] = experiment: Distribution of Escherichia coli AB1157 IL05 new born cells containing duplicated ori and ter foci at 16 ug/ml after 14 hrs incubation; type: functional; in short: as §1
# Escherichia coli [3] = experiment: Distribution of Escherichia coli AB1157 IL05 new born cells containing four ori foci at 32 ug/ml after 14 hrs incubation; type: functional; in short: as §1
# Escherichia coli [4] = experiment: Distribution of Escherichia coli AB1157 IL05 new born cells containing one ori and one ter foci at 16 ug/ml after 14 hrs incubation; type: functional; in short: as §1
# Escherichia coli [5] = experiment: Distribution of Escherichia coli AB1157 IL05 new born cells containing duplicated sister ori foci at 4 ug/ml after 14 hrs incubation; type: functional; in short: as §1
# Escherichia coli [6] = experiment: Distribution of Escherichia coli AB1157 IL05 new born cells containing four ori foci at 4 ug/ml after 14 hrs incubation; type: functional; in short: as §1
# Escherichia coli [7] = experiment: Loss of cell viability in Escherichia coli AB1157 IL05 above 16 ug/ml after 8 hrs incubation; type: functional, organism-based
# Escherichia coli [8] = experiment: Distribution of Escherichia coli AB1157 IL05 new born cells containing duplicated sister ori foci at 32 ug/ml after 14 hrs incubation; type: functional; in short: as §1
# Escherichia coli [9] = experiment: Distribution of Escherichia coli AB1157 IL05 new born cells containing duplicated ori and ter foci at 32 ug/ml after 14 hrs incubation; type: functional; in short: as §1
# Escherichia coli [10] = experiment: Distribution of Escherichia coli AB1157 IL05 new born cells containing eight ori foci at 4 ug/ml after 14 hrs incubation; type: functional; in short: as §1
# Escherichia coli [11] = experiment: Sublethal concentration measured by presence of granular bodies in Escherichia coli AB1157 IL05 cells at 4 ug/ml after 14 hrs incubation; type: functional, organism-based
# In short: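 IL05(pWX6) grown 14 h at 37°C in acetate minimal medium with AMK added at OD600 0.05. Cells then examined by phase-contrast microscopy in 27% gelatin-containing minimal medium, scoring polar granular bodies and nucleoids.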
# Escherichia coli [12] = experiment: Distribution of Escherichia coli AB1157 IL05 new born cells containing duplicated sister ori foci at 16 ug/ml after 14 hrs incubation; type: functional; in short: as §1
# Escherichia coli [13] = experiment: Assembly of Z-ring in Escherichia coli AB1157 IL06(pCP12) cells at 4 ug/ml
# Escherichia coli [14] = experiment: Distribution of Escherichia coli AB1157 IL05 new born cells containing eight ori foci at 16 ug/ml after 14 hrs incubation; type: functional; in short: as §1
# Escherichia coli [15] = experiment: Distribution of Escherichia coli AB1157 IL05 new born cells containing eight ori foci at 8 ug/ml after 14 hrs incubation; type: functional; in short: as §1
# Escherichia coli [16] = experiment: Distribution of Escherichia coli AB1157 IL05 new born cells containing four ori foci at 8 ug/ml after 14 hrs incubation; type: functional; in short: as §1
# Escherichia coli [17] = experiment: Distribution of Escherichia coli AB1157 IL05 new born cells containing duplicated sister ori foci at 8 ug/ml after 14 hrs incubation; type: functional; in short: as §1
# Escherichia coli [18] = experiment: Distribution of Escherichia coli AB1157 IL05 new born cells containing duplicated ori and ter foci at 4 ug/ml after 14 hrs incubation; type: functional; in short: as §1
# Escherichia coli [19] = experiment: Distribution of Escherichia coli AB1157 IL05 new born cells containing duplicated ori and ter foci at 8 ug/ml after 14 hrs incubation; type: functional; in short: as §1
# Escherichia coli [20] = experiment: Distribution of Escherichia coli AB1157 IL05 new born cells containing eight ori foci at 32 ug/ml after 14 hrs incubation; type: functional; in short: as §1
# Escherichia coli [21] = experiment: Distribution of Escherichia coli AB1157 IL05 new born cells containing one ori and one ter foci at 32 ug/ml after 14 hrs incubation; type: functional; in short: as §1
# Escherichia coli [22] = experiment: Distribution of Escherichia coli AB1157 IL05 new born cells containing one ori and one ter foci at 8 ug/ml after 14 hrs incubation; type: functional; in short: as §1
# Escherichia coli [23] = experiment: Distribution of Escherichia coli AB1157 IL05 new born cells containing four ori foci at 16 ug/ml after 14 hrs incubation; type: functional; in short: as §1
structure (smiles),measurement,setting,value
NCC[C@H](O)C(=O)N[C@@H]1C[C@H](N)[C@@H](O[C@H]2O[C@H](CN)[C@@H](O)[C@H](O)[C@H]2O)[C@H](O)[C@H]1O[C@H]1O[C@H](CO)[C@@H](O)[C@H](N)[C@H]1O [AMIKACIN],Activity,Escherichia coli [1],0%
same,Activity,Escherichia coli [2],34%
same,Activity,Escherichia coli [3],0%
same,Activity,Escherichia coli [4],6%
same,Activity,Escherichia coli [5],0%
same,Activity,Escherichia coli [6],44%
same,Activity,Escherichia coli [7],inactive
same,Activity,Escherichia coli [8],37%
same,Activity,Escherichia coli [9],31%
same,Activity,Escherichia coli [10],8%
same,Activity,Escherichia coli [11],Active
same,Activity,Escherichia coli [12],3%
same,Activity,Escherichia coli [13],35%
same,Activity,Escherichia coli [14],11%
same,Activity,Escherichia coli [15],5%
same,Activity,Escherichia coli [16],69%
same,Activity,Escherichia coli [17],0%
same,Activity,Escherichia coli [18],48%
same,Activity,Escherichia coli [19],36%
same,Activity,Escherichia coli [20],0%
same,Activity,Escherichia coli [21],32%
same,Activity,Escherichia coli [22],0%
same,Activity,Escherichia coli [23],46%
